# Results from different studies.
# Protocols differ between the studies behind these lines.
# Target: Cyclin-dependent kinase 3 (CDK3, Homo sapiens, UniProt Q00526)
SMILES,observed,method,tested at,remaining binding
CC(C)(C)c1ccc(-c2nc(CBr)nn2-c2cccc(O)c2)cc1,cell-free assay,competition with immobilised ligand,10 µM,100%
CC1CCCN1c1nccc(-c2cnn3ncccc23)n1 (stereo not drawn),binding,,1 µM,100%
C[C@H](c1cccc(C#N)c1)n1cc(Cl)cc(C(N)=O)c1=N,cell-free assay,competition with immobilised ligand,1 µM,100%
CN(c1nccc(-c2cnn3ncccc23)n1)C1CC1,binding,,1 µM,100%
CCCOc1ccc([C@@H]2[C@@H](C(=O)O)[C@H](c3ccc4c(c3)OCO4)CN2CC(=O)Nc2c(CC)cccc2CC)cc1,cell-free assay,competition with immobilised ligand,1 µM,100%
O=C(NCCCN1CCOCC1)c1ccc(Nc2nccc(-c3cc4ccccc4s3)n2)cc1,binding,competition with immobilised ligand,1 µM,95%
C[C@H](c1ccnc(Nc2nc3ccc(-c4cc(N(C)C)ncn4)cc3[nH]2)c1)N1CCN(C(=O)CC(F)(F)F)CC1,cell-free assay,competition with immobilised ligand,0.1 µM,100%
CN(C)c1ncc(F)c(-c2cnn3ncccc23)n1,binding,,1 µM,82%
O=C1CCc2cc(Nc3cc(OC4CCOCC4)c([N+](=O)[O-])cc3Cl)ccc2N1,cell-free assay,competition with immobilised ligand,1 µM,100%
FC(F)(F)Oc1cccc(-c2cnc3ccc(-c4ccncc4)nn23)c1,cell-free assay,competition with immobilised ligand,5 µM,79%
CCN1CCN(Cc2ccc(C(=O)Nc3ccc(C)c(Oc4ccc5c(c4)CC(=O)N5)c3)cc2C(F)(F)F)CC1,binding,competition with immobilised ligand,1 µM,100%
C[C@H]1CCN(c2nccc(-c3cnn4ncccc34)n2)C1,binding,,1 µM,86%
O=C(Nc1c[nH]nc1C(=O)NC1CCNCC1)c1cc(F)cc(F)c1,binding,competition with immobilised ligand,1 µM,91%
F[C@@H]1CCN(c2nccc(-c3cnn4ncccc34)n2)C1,binding,,1 µM,100%
COc1cnc(Nc2cccc(S(N)(=O)=O)c2)nc1N1CCN(c2ccccc2)C(=O)C1,binding,competition with immobilised ligand,1 µM,99%
C[C@@H]1CN(c2ccc3ncc(-c4ccc5[nH]nc(C6CC6)c5c4)n3n2)C[C@H](C)O1,binding,competition with immobilised ligand,50 nM,100%
CCC(=O)N[C@H]1CC[C@@H](C(=O)N(C)c2ccc(-c3nc4ccccc4o3)cc2)C1,cell-free assay,competition with immobilised ligand,1 µM,98%
Nc1ncc2c(n1)-c1c([nH]c3ccc(C#CC4CC4)cc13)CCCC2,binding,competition with immobilised ligand,1 µM,77%
N#Cc1ccccc1CSc1nnc2c(n1)[nH]c1ccccc12,binding,competition with immobilised ligand,10 µM,100%
CCS(=O)(=O)c1cc2cc(C[C@](O)(CC(C)(C)c3ccc(F)cc3C(N)=O)C(F)(F)F)[nH]c2cn1,cell-free assay,competition with immobilised ligand,1 µM,100%
O=C(c1ccc(Nc2ncc(Cl)c(-c3ccc(Cl)s3)n2)cc1)N1CCC(N2CCCC2)CC1,binding,competition with immobilised ligand,1 µM,47%
